Reference: ChEMBL document CHEMBL3992564, “Design and synthesis of novel, potent and selective hypoxanthine analogs as adenosine A1 receptor antagonists and their biological evaluation” (Bioorg Med Chem, 2017)
pKi: −log10 of the molar value. In brackets after ≈: the same amount, converted by molar mass.

Key:
Liver [1] = experiment: Metabolic stability in rat liver microsomes assessed as metabolic rate measured after 30 mins in presence of NADPH; assay type: ADME, microsome; details: 0.5 h
[2] = Volume of distribution at steady state in Wistar rat at 3 mg/kg, iv by LC-Ms/MS analysis; assay type: ADME, organism-based; details: in vivo, read-out: Vdss
Procedure, shortened: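 Male Wistar rats (230 ± 15 g), fasted overnight with water available. IV dosing at 3 mg/kg by tail vein as solution (0.6 mg/mL, 5 mL/kg). PO dosing at 5 mg/kg by oral gavage. Serial blood sampling into K2EDTA from 0.008 (IV only) to 24 h. Plasma precipitated with acetonitrile containing internal standard and analysed by LC/MS/MS. Non-compartmental parameters calculated per animal; values are means of n = 4.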

[3] = Thermodynamic solubility of the compound in pH 7.4 solution; assay type: physicochemical; details: read-out: Therm_solubility
[4] = Metabolic stability in human liver microsomes assessed as parent compound remaining measured after 30 mins in presence of NADPH; assay type: ADME, microsome; details: read-out: Stability
Adenosine receptor A1 [5] = biological target: T1, Adenosine receptor A1 (Homo sapiens, UniProt P30542); experiment: Antagonist activity at human adenosine A1 receptor expressed in HEK293 cells assessed as reduction in CPA-mediated inhibition of forskolin-stimulated cAMP level preincubated for 15 mins followed by CPA treatment for 15 mins and subsequent addition of forskolin measured after 30 mins by HTRF assay; assay type: functional, cell-based
T1 sequence (P30542 whole entry): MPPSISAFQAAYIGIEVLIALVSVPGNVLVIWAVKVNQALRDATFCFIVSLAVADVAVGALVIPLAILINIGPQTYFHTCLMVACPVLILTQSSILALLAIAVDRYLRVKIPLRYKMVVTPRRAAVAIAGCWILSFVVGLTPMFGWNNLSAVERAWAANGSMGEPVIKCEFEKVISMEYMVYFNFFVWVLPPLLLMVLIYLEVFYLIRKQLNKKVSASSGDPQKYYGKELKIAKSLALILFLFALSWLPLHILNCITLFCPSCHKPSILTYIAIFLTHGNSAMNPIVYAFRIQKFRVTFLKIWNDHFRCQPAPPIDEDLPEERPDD

CYP1A2 = biological target: T2, CYP1A2 (Homo sapiens, UniProt P05177); experiment: Inhibition of CYP1A2 (unknown origin) at 5 uM relative to control; assay type: ADME
T2 sequence (P05177 whole entry): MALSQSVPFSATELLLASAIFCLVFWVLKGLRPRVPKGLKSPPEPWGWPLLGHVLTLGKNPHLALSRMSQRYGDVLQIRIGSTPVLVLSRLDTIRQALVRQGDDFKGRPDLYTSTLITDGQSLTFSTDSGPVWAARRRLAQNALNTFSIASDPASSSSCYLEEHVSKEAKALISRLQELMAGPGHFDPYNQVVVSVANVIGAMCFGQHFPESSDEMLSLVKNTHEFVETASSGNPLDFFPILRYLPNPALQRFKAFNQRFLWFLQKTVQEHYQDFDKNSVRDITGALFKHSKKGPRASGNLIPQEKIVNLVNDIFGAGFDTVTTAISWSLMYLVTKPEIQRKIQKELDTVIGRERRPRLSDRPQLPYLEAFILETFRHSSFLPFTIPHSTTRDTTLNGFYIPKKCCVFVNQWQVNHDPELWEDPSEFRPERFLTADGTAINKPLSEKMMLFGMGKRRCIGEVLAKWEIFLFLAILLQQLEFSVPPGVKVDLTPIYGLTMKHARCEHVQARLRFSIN

[6] = Protein binding in rat plasma at 5 uM; assay type: ADME, cell-free; details: read-out: PPB (converted)
[7] = AUC (0 to t) in Wistar rat at 3 mg/kg, iv by LC-Ms/MS analysis; assay type: ADME, organism-based; details: in vivo
Procedure, shortened: (§1)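 Male Wistar rats (230 ± 15 g), fasted overnight with water available. IV dose of 3 mg/kg given by tail vein as a solution (0.6 mg/mL, 5 mL/kg). PO dose of 5 mg/kg given by gavage as a suspension. Blood was collected into K2EDTA at 0.008 (IV only) to 24 h and plasma was spun off. Samples were precipitated with acetonitrile and run on LC/MS/MS. Parameters came from non-compartmental analysis of individual animals, mean of n = 4.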

[8] = Metabolic stability in rat liver microsomes assessed as parent compound remaining measured after 30 mins in presence of NADPH; assay type: ADME, microsome; details: read-out: Stability
Adenosine receptor A2b = biological target: T3, Adenosine receptor A2b (Homo sapiens, UniProt P29275); experiment: Antagonist activity at human adenosine A2B receptor expressed in HEK293 cells assessed as reduction in NECA-induced increase in cAMP level preincubated for 15 mins followed by NECA addition measured after 15 mins by HTRF assay; assay type: functional, cell-based
T3 sequence (P29275 whole entry): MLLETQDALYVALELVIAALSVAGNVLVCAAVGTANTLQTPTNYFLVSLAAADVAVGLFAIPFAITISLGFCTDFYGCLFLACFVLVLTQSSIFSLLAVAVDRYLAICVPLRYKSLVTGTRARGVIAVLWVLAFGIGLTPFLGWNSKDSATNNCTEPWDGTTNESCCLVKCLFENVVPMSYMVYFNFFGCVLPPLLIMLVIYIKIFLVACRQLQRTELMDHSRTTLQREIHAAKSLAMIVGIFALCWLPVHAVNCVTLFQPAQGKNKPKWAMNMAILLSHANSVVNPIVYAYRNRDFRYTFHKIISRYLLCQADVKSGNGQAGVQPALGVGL
Procedure, shortened: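 Overnight HEK-A1 or HEK-A2B cultures were treated with 1 U/mL ADA for 90 min at 37°C. Compound was added for 15 min, then agonist for 15 min (1 nM CPA for A1; 70 nM NECA for A2B) at room temperature in incomplete DMEM with ADA. Rolipram (20 µM) was included for A1 only. cAMP was read by HTRF.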

[9] = Thermodynamic solubility of the compound in pH 4 solution; assay type: physicochemical; details: read-out: Therm_solubility
Adenosine receptor A1 [10] = biological target: T1, Adenosine receptor A1; experiment: Displacement of [3H]DPCPX from human adenosine A1 receptor expressed in HEK293 cell membranes after 90 mins
CYP2D6 = CYP2D6 (Homo sapiens, UniProt P10635); experiment: Inhibition of CYP2D6 (unknown origin) at 5 uM relative to control; assay type: ADME
Liver [11] = experiment: Metabolic stability in human liver microsomes assessed as metabolic rate measured after 30 mins in presence of NADPH; assay type: ADME, microsome; details: 0.5 h
[12] = Thermodynamic solubility of the compound in pH 2 solution; assay type: physicochemical; details: read-out: Therm_solubility
Adenosine receptor A2a = Adenosine receptor A2a (Homo sapiens, UniProt P29274); experiment: Displacement of [3H]ZM241385 from human adenosine A2A receptor expressed in HEK293 cell membranes after 90 mins
Procedure, shortened: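 Membranes from HEK-293 cells stably transfected with human receptor, pre-treated with adenosine deaminase. Radioligands: 1 nM [3H]DPCPX (A1), 1 nM [3H]ZM241385 (A2A), 1.6 nM [3H]MRS-1754 (A2B), 2 nM [3H]HEMADO (A3). Buffers: Tris pH 7.4 (A1, A2A, A3) or pH 6.5 (A2B), with ADA. Incubated 90 min at room temperature, then filtered. Nonspecific binding defined with 100 µM NECA. Ki from 8 concentrations run in triplicate.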

[13] = Clearance in Wistar rat at 3 mg/kg, iv by LC-Ms/MS analysis; assay type: ADME, organism-based; details: in vivo; procedure, shortened: as §1
CYP3A4 = CYP3A4 (Homo sapiens, UniProt P08684); experiment: Inhibition of CYP3A4 (unknown origin) at 5 uM relative to control; assay type: ADME
Chain of CYP3A4 (P08684 whole entry): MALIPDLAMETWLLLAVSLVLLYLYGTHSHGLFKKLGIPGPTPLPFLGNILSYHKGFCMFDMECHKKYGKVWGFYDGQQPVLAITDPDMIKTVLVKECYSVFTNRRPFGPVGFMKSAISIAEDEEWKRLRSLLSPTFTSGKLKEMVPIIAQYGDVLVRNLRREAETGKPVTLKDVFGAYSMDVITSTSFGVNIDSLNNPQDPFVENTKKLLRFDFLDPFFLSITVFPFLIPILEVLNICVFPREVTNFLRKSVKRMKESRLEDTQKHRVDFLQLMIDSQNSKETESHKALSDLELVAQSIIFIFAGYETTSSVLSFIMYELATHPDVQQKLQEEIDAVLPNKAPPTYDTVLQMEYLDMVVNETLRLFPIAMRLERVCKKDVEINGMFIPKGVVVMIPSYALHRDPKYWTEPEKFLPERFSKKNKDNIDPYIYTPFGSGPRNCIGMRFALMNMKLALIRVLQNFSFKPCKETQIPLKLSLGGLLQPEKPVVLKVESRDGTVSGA

Chain of CYP2D6 (P10635 whole entry): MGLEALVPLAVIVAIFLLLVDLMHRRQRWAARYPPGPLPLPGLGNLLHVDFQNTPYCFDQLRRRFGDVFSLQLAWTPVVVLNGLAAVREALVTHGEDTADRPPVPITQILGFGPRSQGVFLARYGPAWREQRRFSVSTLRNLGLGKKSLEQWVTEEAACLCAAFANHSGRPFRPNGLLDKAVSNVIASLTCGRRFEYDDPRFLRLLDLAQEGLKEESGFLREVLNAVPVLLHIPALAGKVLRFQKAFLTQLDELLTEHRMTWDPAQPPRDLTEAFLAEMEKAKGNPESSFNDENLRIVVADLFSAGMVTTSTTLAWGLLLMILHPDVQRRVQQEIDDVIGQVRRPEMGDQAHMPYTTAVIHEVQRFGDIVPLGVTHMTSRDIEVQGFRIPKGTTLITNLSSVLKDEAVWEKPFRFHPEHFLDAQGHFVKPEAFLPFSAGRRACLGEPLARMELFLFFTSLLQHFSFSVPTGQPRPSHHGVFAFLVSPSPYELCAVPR
Chain of Adenosine receptor A2a (P29274 whole entry): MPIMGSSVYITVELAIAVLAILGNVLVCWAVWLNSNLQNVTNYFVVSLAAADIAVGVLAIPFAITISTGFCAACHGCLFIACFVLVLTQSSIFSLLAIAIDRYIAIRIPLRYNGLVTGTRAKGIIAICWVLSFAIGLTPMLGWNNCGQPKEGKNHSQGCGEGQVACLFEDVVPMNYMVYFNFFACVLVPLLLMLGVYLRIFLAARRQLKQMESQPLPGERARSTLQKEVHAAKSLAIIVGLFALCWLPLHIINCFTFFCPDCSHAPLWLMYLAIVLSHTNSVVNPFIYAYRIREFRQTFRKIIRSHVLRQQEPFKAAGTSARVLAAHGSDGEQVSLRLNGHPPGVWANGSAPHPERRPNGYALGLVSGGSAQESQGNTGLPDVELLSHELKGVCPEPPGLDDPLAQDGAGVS

| Compound | Drug metabolism (Liver [1]) [nmol/min/mg] | Vd [2] [L/kg] | solubility thermodynamic [3] [µM] | remaining at 0.5 h [4] [%] | pKi (Adenosine receptor A1 [5]) | inhibition at 5 µM (CYP1A2) [%] | fraction unbound at 5 µM [6] | AUC(0-t) [7] [µM·h] | remaining at 0.5 h [8] [%] | pKi (Adenosine receptor A2b) | solubility thermodynamic [9] [µM] | pKi (Adenosine receptor A1 [10]) | inhibition at 5 µM (CYP2D6) [%] | Drug metabolism (Liver [11]) [nmol/min/mg] | solubility thermodynamic [12] [µM] | pKi (Adenosine receptor A2a) | clearance [13] [mL/min/kg] | inhibition at 5 µM (CYP3A4) [%] |
| --- | --- | --- | --- | --- | --- | --- | --- | --- | --- | --- | --- | --- | --- | --- | --- | --- | --- | --- |
| CCCn1c(Oc2cccnc2C)nc2nc(C3CCCC3)[nH]c2c1=O | 0.07 | 2 | 38 (≈ 13.4 µg/mL) | 79 | 9.55 | 0 | 0.23 | 2.7 | 78 | 6.25 | 43 (≈ 15.2 µg/mL) | 8.18 | 0 | 0.06 | 2150 (≈ 761 µg/mL) | 5.70 | 55 | 0 |
| CCCn1c(Oc2ccc(F)c(F)c2)nc2nc(C3CCCC3)[nH]c2c1=O | 0.08 | 1.73 | 17 (≈ 6.36 µg/mL) | 82 | 7.89 | 7 | 0.01 | 10.2 | 75 | < 5.00 | 23 (≈ 8.61 µg/mL) | 7.64 | 10 | 0.05 | 77 (≈ 28.8 µg/mL) | < 5.00 | 13.6 | 34 |
| CCCn1c(-c2cccc(OC)c2)nc2nc(C3CCCC3)[nH]c2c1=O | 0.05 | 1.2 | 54 (≈ 19 µg/mL) | 97 | 7.82 | 0 | 0.05 | 3.53 | 82 | 6.16 to 6.19 | 63 (≈ 22.2 µg/mL) | 7.80 | 1 | 0.03 | 614 (≈ 216 µg/mL) | ≤ 5.00 | 39.2 | 5 |
